High-throughput results (PubChem BioAssay)
MrgX1 PAM: allosterically activates human MrgX1 receptor signaling; Q96LB2; MrgX1-HEK293, Fluo-4 calcium flux, FDSS; stronger effect = higher value; B-score at 10 µM; hit rate 0.63% among 310,000; AID 588675;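 active = plate-corrected calcium response at least 3 library SD above typical, normal starting fluorescence, not activating the receptor alone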;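 note: compound read alongside a low EC10 to EC30 dose of BAM8-22 agonist; peak minus trough fluorescence over baseline measured at the second addition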
Target sequence (Q96LB2 whole entry, looked up): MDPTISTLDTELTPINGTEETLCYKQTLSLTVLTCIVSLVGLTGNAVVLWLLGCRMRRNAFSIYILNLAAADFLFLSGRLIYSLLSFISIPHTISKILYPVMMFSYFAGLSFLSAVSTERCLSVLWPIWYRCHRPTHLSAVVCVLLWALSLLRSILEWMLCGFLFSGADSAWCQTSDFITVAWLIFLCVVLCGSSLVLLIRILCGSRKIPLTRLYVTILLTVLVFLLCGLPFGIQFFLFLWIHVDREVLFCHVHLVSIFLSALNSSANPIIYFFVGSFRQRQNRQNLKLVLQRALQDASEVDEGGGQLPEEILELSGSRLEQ
MrgX1 antagonist: human MrgX1 receptor antagonism, primary screen. Q96LB2. MRGX1-HEK293 calcium flux, Fluo-4, BAM8-22 antagonism; stronger effect = lower value. B-score at 10 µM. hit rate 1.3% among 310,000. AID 588676;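 active = calcium-response B-score plate-corrected more than 3 library SD below zero, starting fluorescence within 5 deviations, no agonist response on first addition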;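 note: peak minus trough fluorescence over baseline after final BAM8-22 challenge near maximal dose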
RGS4 block: human RGS4 inhibition; AID 463165; P49798; HEK293 M3R/RGS4 inducible, Fluo-4 calcium flux; stronger effect = higher value; triggered by carbachol at its EC20; B-score at 10 µM; hit rate 0.45% among 310,000;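 active = B-score, a plate-corrected calcium signal, over three deviations above library mean, with baseline fluorescence within five deviations of library mean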;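 note: RGS4 expression induced by doxycycline in cells with stable M3 receptor; B-score is computed from the integrated fluorescence ratio over baseline after carbachol; higher B-score means a larger calcium signal and so more RGS4 inhibition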
RGS4 pot: RGS4 potentiation or activation. HEK293 M3R/inducible RGS4, carbachol calcium flux Fluo4; stronger effect = lower value. B-score at 10 µM. hit rate 0.92% among 310,000;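 active = B-score of the integrated calcium signal more than 4 SD below the library mean, with starting fluorescence not abnormally high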;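 note: negative B-score means reduced calcium response which marks RGS4 activation or potentiation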
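Material: M3R-expressing HEK293 line, RGS4 induced by doxycycline | Schedule: Overnight RGS4 induction, 30 min dye load 37 °C, 20 min compound RT | Measured by: Fluo4 fluorescence kinetic imaging of calcium | Read-out: Integrated calcium ratio converted to B score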
MrgX1 agonist: activates human MrgX1 receptor signaling; B-score at 10 µM; Q96LB2; MrgX1-HEK293 cells, Fluo-4 calcium fluorescence, agonist mode; stronger effect = higher value; hit rate 0.44% among 310,000;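 active = calcium response B-score plate-corrected fluorescence ratio at least 3 library SD, with starting fluorescence B-score inside 5 SD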
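Material – MrgX1-expressing HEK293 cells · Input – 15,000 cells seeded per well · Dosing – compound as first of three additions · Times – overnight seeding, then 1 h dark dye loading · Measured by – kinetic Fluo-4 NW fluorescence of intracellular calcium · Read-out – B-scored fluorescence response ratio · Benchmarks – positive and negative control wells on each plate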
RGS4 block valid: RGS4 inhibitor validation. shares compounds with RGS4 block. HEK293 M3R/RGS4, carbachol calcium Fluo-4 fluorescence; carbachol added at its EC20; 0 = buffer wells, 100 = carbachol control. calcium response, % at 10 µM. hit rate 65% among 1,700;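 active = duplicate-averaged calcium response above the buffer-only control mean plus 5 SD of those controls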;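 note: integrated fluorescence ratio F max minus min over baseline F0; higher response in RGS4-induced cells means RGS4 inhibition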
RGS4 uninduced: checks RGS4 inhibitor effects in non-induced HEK293 M3R cells; shares compounds with RGS4 block; carbachol calcium Fluo-4; submaximal (EC20) carbachol stimulus; buffer wells 0%, carbachol control wells 100%; activity (percent), % at 10 µM; hit rate 20% among 1,900; AID 493000; call rule not given here;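 note: RGS4 induction absent so cells express M3R without RGS4; higher means more calcium signal and flags a non-specific hit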
M3R basal Ca ctr: signal in non-induced cells without carbachol, RGS4 inhibitor counter-screen. HEK293 M3R/RGS4 non-induced, Fluo-4 calcium, no carbachol; normalised: buffer wells 0%, carbachol wells 100%. AID 493001. hit rate 22% among 1,900. shares compounds with RGS4 block. calcium response (agonist-mode artifact), % at 10 µM;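 active = duplicate-averaged calcium rise in uninduced cells above buffer wells' mean plus 5 SD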
* hit, by the source's call; i = inactive; . = no result given. Sampled rows, rich in hits. Any-hit rate of the full collection: about 3.5%.

SMILES	MrgX1 PAM	MrgX1 antagonist	RGS4 block	RGS4 pot	MrgX1 agonist	RGS4 block valid	RGS4 uninduced	M3R basal Ca ctr
Cc1cccc(N2CCN(C(=S)Nc3ccc4nc5n(c(=O)c4c3)CCCCC5)CC2)c1C	i	i	i	i	i	.	.	.
Cc1ccc(Nc2nc(N)nc(CN3CCN(Cc4ccc5c(c4)OCO5)CC3)n2)c(C)c1	i	i	i	i	i	.	.	.
CCOc1ccc(-c2csc(NC(=O)c3ccco3)n2)cc1	i	i	5*	i	i	5.0%*	i	i
COc1ccccc1CNC(=O)COC(=O)c1c(C)nn(-c2ccccc2)c1Cl	i	i	18*	i	i	i	i	i
O=c1cc(-c2ccccc2Cl)oc2ccc([N+](=O)[O-])c(O)c12	i	i	i	i	i	.	.	.
Oc1ccc(C[C@H]2CNCCN2CCC23CC4CC(CC(C4)C2)C3)cc1	i	i	i	i	i	.	i	i
Cn1c(SCc2ccccn2)nnc1-c1ccccc1	i	i	i	i	i	.	.	.
CCOCCCNC(=O)CN1C(=O)CSc2ccc(S(=O)(=O)N3CCOCC3)cc21	i	i	i	i	i	i	i	i
Cc1ccc(-c2ccc(/C=N\NC(=O)C3C(=O)NCC3c3ccccc3)o2)cc1Cl (stereo unspecified)	i	i	i	i	i	.	i	i
Cc1ccc(NC(=O)CN(C)C(=O)Cn2cc(C(F)(F)F)cc(Cl)c2=O)cc1	i	i	5.5*	i	i	i	i	i
Cc1ccc(/C=C2\C(=O)ON=C2c2ccccc2)o1	i	i	i	i	i	.	.	.
CC(C(=O)Nc1sc2c(c1C(=O)NCc1ccco1)CCCC2)N1C(=O)c2ccccc2C1=O (stereo unspecified)	i	i	i	i	i	.	.	.
COC(=O)c1ccc(COc2ccccc2/C=C(\C#N)C(=O)NC(C)C)cc1	i	i	i	i	i	.	.	.
Cc1nc(-c2cc(C#N)c(Sc3cccc(C(F)(F)F)c3)nc2C)cs1	i	i	i	i	i	.	.	.
CCCN1Cc2cccc(C(=O)NCCc3ccccc3)c2C1=O	i	i	i	i	i	.	.	.
CN(C)C(CNC(=O)CCCN1C(=O)c2cccc3cccc(c23)C1=O)c1ccccc1 (stereo unspecified)	i	i	i	i	i	.	.	.
COc1ccccc1C1c2ccc3ccccc3c2Oc2ncn(CCCO)c(=N)c21 (stereo unspecified)	i	i	i	i	i	.	.	.
CC(=O)NC1=NN(C(C)=O)C(c2ccccn2)S1 (stereo unspecified)	i	i	i	i	i	.	.	.
COCCn1c(=N)c(S(=O)(=O)c2ccc(F)cc2)cc2c(=O)n3ccccc3nc21	i	i	i	i	i	.	.	.
CCCCSc1cc(C)nc(N)n1	i	i	i	i	i	.	.	.
COc1ccccc1-c1nnc2n1N=C(c1ccc(O)c(O)c1)CS2	i	i	i	i	i	.	i	i
COC(=O)c1ccc(Cn2cc(/C=C\[N+](=O)[O-])c3ccccc32)o1	i	i	5.4*	i	i	67%*	48%*	40%*
